# TLR9-MyD88 inh = inhibitors of human TLR9-MyD88 binding | Q9NR96+Q99836 | CHO BLA complementation TLR9-MyD88, CCF4 FRET ratio | inhibition, % at 4.98 µM | 340,000 compounds, 0.21% hits;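 active means inhibition above the mean over all tested compounds plus 3 SD, cut at about 21% in these data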;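 further: 0% = DMSO only wells and 100% = clavulanate BLA inhibitor control wells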
# UPR XBP1 act = adaptive UPR (XBP1) activation | CHO-XBP1 luciferase reporter, IRE1-XBP1 UPR activation, luminescence; percent of tunicamycin response, DMSO as zero | activation, % at 20 µM | 330,000 compounds, 0.33% hits;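 active means versus positive control, 20 µM dose yields 30% or more activation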;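 further: 100% = tunicamycin at 10 µg/mL and 0% = DMSO only wells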
#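 incubation = overnight seeding at 37 °C, 6 h compound treatment at 37 °C | assay system = CHO-XBP1 cells stably carrying IRE1-XBP1-driven luciferase reporter | input = 1000 cells per well | detection = luciferase luminescence | dosing = single point, 20 µM final compound, 1% DMSO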
# NOD2-RIPK2 inh = NOD2-RIPK2 protein interaction inhibition | O43353 | CHO BLA complementation NOD2-RIPK2, CCF4 ratio | inhibition, % at 4.98 µM | 360,000 compounds, 0.38% hits; in the data active means inhibition above about 21%;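 further: 0% = vehicle only and 100% = reference blocker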
# Target sequence (O43353 whole entry, looked up): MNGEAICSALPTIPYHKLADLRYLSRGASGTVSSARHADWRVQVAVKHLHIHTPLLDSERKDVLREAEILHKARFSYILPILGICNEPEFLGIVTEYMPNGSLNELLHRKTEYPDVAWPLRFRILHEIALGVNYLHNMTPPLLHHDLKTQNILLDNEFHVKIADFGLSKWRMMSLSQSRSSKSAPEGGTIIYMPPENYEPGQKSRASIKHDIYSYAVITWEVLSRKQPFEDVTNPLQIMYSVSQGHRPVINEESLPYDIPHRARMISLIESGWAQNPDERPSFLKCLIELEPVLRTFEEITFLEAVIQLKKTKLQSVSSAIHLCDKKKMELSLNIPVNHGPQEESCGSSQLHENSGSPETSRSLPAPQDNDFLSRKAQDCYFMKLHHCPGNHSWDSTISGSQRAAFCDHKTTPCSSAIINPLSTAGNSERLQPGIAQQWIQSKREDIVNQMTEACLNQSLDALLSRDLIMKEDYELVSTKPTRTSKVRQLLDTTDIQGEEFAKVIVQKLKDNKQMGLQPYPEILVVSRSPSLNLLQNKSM
# TLR4 MyD88 comp = inhibitors of human TLR4-MyD88 binding; 200,000 compounds, 0.18% hits; inhibition, % at 8.4 µM; AID 861; O00206+Q99836; HeLa CL3-4 TLR4/MyD88 BLA complementation, FRET ratio; in the data active means inhibition above about 25%;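 further: 0% = vehicle and 100% = reference inhibitor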
# CHOP inhibitor = CHOP inhibition in unfolded protein response. inhibition, % at 10 µM. 220,000 compounds, 3.8% hits. CHO-K1 CHOP-promoter luciferase, tunicamycin-induced, 15-18 h;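 active means compounds that reduced the stress-induced luciferase reporter signal by more than about 70% of percent inhibition, limit read from the data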;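 further: 0% = tunicamycin plus vehicle and 100% = wells without tunicamycin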
# UPR CHOP act = activators of apoptotic arm of unfolded protein response (CHOP). CHO-CHOP luciferase reporter, UPR activation, luminescence; percent of tunicamycin response over DMSO baseline. activation, % at 10 µM. 330,000 compounds, 0.34% hits. AID 449763;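 active means at 10 µM dose, activation of 40% or more, normalized to positive control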;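 further: 100% = tunicamycin at 10 µg/mL and 0% = DMSO alone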
#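 Assay system: CHO-CHOP cells, stable luciferase reporter of PERK-eIF2a-CHOP signalling / Buffer or medium: F12 plus 10% serum / Compound dosing: one dose, 10 µM in 0.5% DMSO / Times: 6 h compound treatment, 37 °C / Technique: luciferase luminescence / Read-out: % reporter activation, DMSO baseline versus tunicamycin full activation / Benchmarks: tunicamycin and DMSO controls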
# TLR4 MyD88 cnf = TLR4-MyD88 interaction inhibition confirmed; shares compounds with TLR4 MyD88 comp; HeLa CL3-4 BLA complementation, CCF4 FRET ratio; 350 compounds, 50% hits; inhibition, % at 8.4 µM;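 active means mean inhibition across three repeat runs above about 25% carried over from the earlier screen, limit read from the data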;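 further: plate controls were DMSO only for no effect and clavulanic acid blocking BLA at full dose for full effect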
# BLA inhibitor ct = beta-lactamase inhibition flagged in TLR4-MyD88 counter-screen. inhibition, % at 8.4 µM. shares compounds with TLR4 MyD88 comp. HeLa BLA reporter, CCF4 FRET ratio. 350 compounds, 63% hits;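 active means mean inhibition over three repeats above about 26% taken from the earlier screen, limit read from the data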;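 further: HeLa cells stably expressing beta-lactamase reporter as counterscreen for TLR4-MyD88 inhibitors; 0% = DMSO and 100% = clavulanic acid full inhibition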
# Numbers without * were called inactive; x = no result shown. Only a selection was taken, and hits are over-represented in it overall.
SMILES,TLR9-MyD88 inh,UPR XBP1 act,NOD2-RIPK2 inh,TLR4 MyD88 comp,CHOP inhibitor,UPR CHOP act,TLR4 MyD88 cnf,BLA inhibitor ct
O=C(NCc1ccc2c(c1)OCO2)C1CC(=O)N(c2ccc(F)cc2)C1 (centres undefined),-7.0,-1.0,2.2,25.2*,-3.0,0.3,-8.0,6.7
CCCCCCn1c2c(c(=N)c3c1CCC3)CCC2,1.3,-2.0,0.6,27.4*,x,-2.4,6.9,23.5
COc1cccc(/C=C2\N=C(SC)SC2=O)c1OC,-2.9,2.1,-4.6,-2.6,64.4,-2.0,x,x
Cc1ccc(-c2ccccc2)n1-c1ccc(C(=O)O)cc1,-0.8,-1.1,-4.3,5.4,17.1,1.6,x,x
O=C(NCc1ccccc1)C12CC3CC(CC(C3)C1)C2,-4.4,-0.3,8.9,8.9,43.2,-2.6,x,x
CC(O)CN(Cc1cccc(Cl)c1)CC(C)O (centres undefined),8.3,0.3,-2.6,27.7*,-3.5,1.2,-4.7,3.7
O=C1N=c2ccccc2=C1c1sc(Nc2ccc(O)cc2)nc1O,-6.4,x,-2.8,26.6*,-22.4,x,2.5,5.8
Cn1nc(-c2ccccc2)c2nc3ccccc3nc21,8.6,8.9,15.7,28.1*,36.7,-3.7,22.1,44.0*
COc1ccc2nc(/C(C#N)=C\c3ccc(C(=O)O)cc3)[nH]c2c1,15.7,-1.9,16.0,27.4*,6.8,0.5,13.0,27.2*
CN(CC(O)COc1ccccc1F)C1CCCCC1 (centres undefined),-3.7,-0.9,-0.4,9.7,12.3,-1.1,x,x
O=C(Cn1ncc(Cl)c(Cl)c1=O)N1CCc2ccccc21,14.2,x,20.8,27.0*,36.2,x,24.4,4.7
CN(C)c1ccc(/C=C/c2cc[n+](C)cc2)cc1,3.3,-4.7,0.6,26.3*,21.5,-1.1,10.7,20.9
N[C@@H](COP(=O)(O)O)C(=O)O,x,x,x,x,-7.9,x,x,x
COc1ccc(NC(=O)CSc2ccc3c4c(cccc24)C(=O)c2ccccc2-3)cc1,-13.8,5.6,7.1,33.1*,1.5,2.0,23.8,14.0
CC1=C(C)CS(=O)N(S(=O)(=O)c2ccccc2)C1 (centres undefined),7.3,1.1,3.4,-0.6,15.8,4.3,x,x
COc1ccc(-c2cc3c(=O)n(CC(=O)Nc4cccc(Cl)c4)nc(C)n3n2)cc1,-1.3,3.3,-11.2,x,x,7.7,x,x
Cc1c(C(=O)NCc2ccc(C(F)(F)F)cc2)sc(=O)n1Cc1ccc(S(=O)(=O)N(C)C)cc1,x,x,-3.1,x,x,x,x,x
CN(C)c1ccc(C2CC(c3ccccc3)=Nc3nc(-c4ccccc4)cn32)cc1 (centres undefined),x,x,x,25.4*,17.3,x,3.5,19.3
CCN(CC)c1ccc(/C=C(\C#N)c2nc(-c3cccs3)c(NC(C)=O)s2)cc1,x,x,x,27.9*,-10.3,x,27.9*,50.9*
COc1ccc(-c2nc(C#N)c(NCCN(C)C)o2)cc1,-0.8,-3.4,3.6,27.0*,-1.1,3.1,-7.4,3.2
C=CS(=O)(=O)c1sc(Cl)c(N2CCOCC2)c1[N+](=O)[O-],-4.2,x,-0.7,7.7,103.8*,x,x,x
Cc1n[nH]c(C)c1NC(=O)c1cc([N+](=O)[O-])ccc1Cl,-8.2,1.5,2.2,26.9*,15.6,-2.1,-5.6,4.7
Fc1ccc(-c2nnc(-c3ccc(Cl)cc3Cl)o2)cc1,-2.4,-7.7,-17.1,-7.4,80.2*,-7.6,x,x
CC1CCN(Cc2ccc(-c3nn[nH]n3)cc2)CC1,-19.0,-4.4,-1.9,27.0*,26.2,-2.0,-4.7,4.2
CN(C)c1nc(C=C(C#N)C#N)c(Cl)n1-c1ccc(F)cc1,7.2,x,2.2,34.6*,95.7*,x,27.2*,9.3
SMILES,TLR9-MyD88 inh,UPR XBP1 act,NOD2-RIPK2 inh,TLR4 MyD88 comp,CHOP inhibitor,UPR CHOP act,TLR4 MyD88 cnf,BLA inhibitor ct
Cc1ccc(/C=C2/Sc3ccccc3N(CC(=O)NCC3CCCO3)C2=O)cc1 (centres undefined),3.1,-0.9,-1.2,x,x,1.1,x,x
CC(=O)c1cccc(NS(=O)(=O)c2ccc(N/C=C\C(=O)c3ccc(C)cc3)cc2)c1,-3.7,-0.3,-3.4,-13.1,56.2,5.8,x,x
CCOc1ccc(NC(=O)c2ccncc2)cc1,-6.6,1.7,-12.1,4.5,33.7,1.7,x,x
Clc1ncnc2c1oc1ccccc12,-8.6,2.2,-10.7,33.1*,-32.8,4.4,37.1*,15.3
CC(C)CN(CCNC(=O)CC1Oc2ccccc2NC1=O)CC(C)C (centres undefined),-4.4,-0.6,-5.9,4.4,72.1*,0.1,x,x
CCSc1ncnc2c1oc1ccccc12,13.3,2.0,-3.3,-12.7,46.5,0.7,x,x
O=C(NNC(=O)c1ccc(Cl)cc1Cl)Nc1ccccc1,11.1,-3.1,-11.5,-6.0,53.8,-1.7,x,x
Cc1ccc(S(=O)(=O)c2nc(-c3ccc(F)cc3)oc2SCC(=O)NCC2CCCO2)cc1 (centres undefined),1.8,1.0,-8.9,-6.8,36.5,0.6,x,x
COc1cccc(CC(NC(C)=O)C(=O)NC2CCN(S(=O)(=O)c3ccc4ccccc4c3)CC2)c1 (centres undefined),3.1,3.4,-4.2,-3.4,43.3,0.4,x,x
N#C/C(=C\c1cn(Cc2ccccc2)c2ccccc12)C(=O)NCc1ccco1,-5.1,-1.3,-1.9,2.4,56.2,1.6,x,x
CCCCCCNC(=O)C(C#N)c1nc2ccccc2nc1N1CCCC1 (centres undefined),4.6,-0.1,-15.3,37.7*,21.7,-0.5,28.8*,1.1
Cc1ccc(OCC(O)CNC2CCCC2)c(C)c1 (centres undefined),7.9,-2.4,3.9,x,x,-1.3,x,x
CC(=O)c1cccc(NC(=S)N2CCN(c3ccccn3)CC2)c1,-5.7,-8.7,-7.6,x,x,0.0,x,x
CCCOC(=O)c1ccc(S(N)(=O)=O)o1,0.3,-2.8,-2.6,26.8*,22.2,1.2,-8.4,0.9
COc1cc(CNc2ccc3[nH]c(=O)[nH]c3c2)ccc1OCc1ccc(C)cc1,-9.7,1.4,-24.2,x,x,13.5,x,x
CCCN(CCC)S(=O)(=O)c1ccc(C(=O)Nc2nnc(CSC)o2)cc1,-4.6,1.1,-4.3,-12.4,13.8,3.0,x,x
Cc1noc(C)c1COC(=O)c1cnc(Cl)c(Cl)c1,-1.6,-2.7,-8.7,25.8*,-24.4,0.7,19.2,5.0
Cc1cccc(C)c1NC(=O)C1(C)CSCC(=O)N1CCCN1CCOCC1 (centres undefined),x,x,-18.9,x,x,x,x,x

# Screening results from PubChem BioAssay.
